In the RNAGym collection of RNA variant scans (doi:10.1038/nmeth.2970) one finds Kd data, which are given here for 167 variants.

B1: NELF-E aptamer (parent)
chain: CCCAACGACUGCCGAGCGAGAUUACGCUUGAGCGCCCCACUGAGGAUGCCCACGGGCGAUUGGGGCACGG

Variants of B1 are the subject of the data set. The data set is described as follows: HiTS-RAP. As to conditions: with NELF-E (Drosophila). A digest of the protocol:
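Aptamer DNA templates carrying a T7 promoter and ter site were sequenced on an Illumina GAIIx flowcell, then transcribed in situ by T7 RNA polymerase and halted by GST-Tus (30 minutes, 37°C). Clusters were imaged after 30-minute room-temperature equilibration with NELF-E-mOrange at 0.064 to 1000 nM in HEPES binding buffer, and only the first binding curve was used. Intensities were normalised to sequencing intensity and averaged per sequence. Kd came from weighted Hill fits, keeping fits with variance below 1,000,000.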
For C9G A67U, the equilibrium dissociation constant (Kd) stood at 8.77 nM.
On to C9G A67G, for which the Kd was found to be 6.17 nM.
To A8G U22C belongs 5.08 nM; to A8G U22G, 5.75 nM.
As for A8G G55A, the Kd came to 10 nM.
For the variant A8G G55U, the Kd was 7.12 nM.
G7U G45A: the Kd is 21.8 nM.
With G7U G18A, the Kd stood at 5.43 nM.
As for G7U G18U, the Kd was found to be 6.84 nM.
For the variant A8U G18U, the Kd came out at 5.91 nM.
Consider A8U G18A, for which the Kd turned out to be 5.68 nM.
With A8C U23G, the Kd stood at 7.61 nM.
As to A8U A43U, the Kd was determined as 104 nM.
In the case of A8U A43G it was 25.7 nM; in that of G7U U22C, 5.8 nM.
Regarding G7U U22G, the Kd was 6.14 nM.
For G7U U22A, the Kd came to 6.43 nM.
With G7U U29G, the Kd came to 6.33 nM.
In the case of G7U U29A it was 5.71 nM; in that of G7U U29C, 6.86 nM.
Consider G7U G62A, for which the Kd was found to be 25.2 nM.
As to G7U G62U, the Kd stood at 7.8 nM.
For G7U C57U, the equilibrium dissociation constant (Kd) was 6.23 nM.
As to G7U G56A, the Kd came out at 9.43 nM.
With G7U G56U, the Kd worked out at 7.83 nM.
Consider G7U U47A, for which the Kd was found to be 12.9 nM.
Turning to G7U U47G, the Kd worked out at 7.97 nM.
To G7U C50U belongs 9.77 nM; to A8U C25U, 6.08 nM.
In the case of A8U C25G it was 6.83 nM; in that of A8U C38U, 8.93 nM.
In the case of C9A U10G it was 5.43 nM.
Take A8U G65U: the Kd was determined as 8.03 nM.
In the case of A8U G65A, the Kd is 5.1 nM.
As for A8C U29G, the Kd is 8.24 nM.
Turning to A8U A52G, the Kd came to 5.67 nM.
For the variant A8U A52U, the Kd came out at 17.4 nM.
To A8G G42A belongs 44.1 nM; to A8U C50U, 10.4 nM.
Turning to A8G G58U, the Kd turned out to be 20.1 nM.
For A8G C25U, the equilibrium dissociation constant (Kd) is 5.14 nM.
In the case of G7U G54U it was 5.44 nM; in that of G7U G54A, 15.7 nM.
A8G C33U: the Kd was 5.16 nM.
In the case of A8U A21U, the Kd was 7.37 nM.
To A8U A21G belongs 6.05 nM; to A8G C12G, 5.74 nM; to A8G C12U, 5.09 nM.
Take G7U U28G: the Kd worked out at 8.81 nM.
For the variant G7U U28C, the Kd is 9.32 nM.
In the case of G7U U28A, the Kd came out at 5.51 nM.
Consider A8U U23G, for which the Kd is 6.17 nM.
As to A8U U23C, the Kd amounted to 5.3 nM.
For the variant A8U G20U, the Kd was 6.62 nM.
Take C9G A52G: the Kd is 4.79 nM.
As for C9G A52C, the Kd stood at 7.38 nM.
Turning to C9G A52U, the Kd is 14.9 nM.
With G7U G44U, the Kd worked out at 16.7 nM.
Consider C9G A19U, for which the Kd worked out at 7.14 nM.
Consider C9G A19G, for which the Kd was determined as 5.58 nM.
For the variant A8G U23C, the Kd was determined as 4.62 nM.
As to A8G U23G, the Kd is 5.8 nM.
Regarding G7U C51U, the Kd turned out to be 7.54 nM.
In the case of A8G U10C, the Kd worked out at 5.52 nM.
Consider A8G U10G, for which the Kd turned out to be 5.44 nM.
In the case of A8G U10A, the Kd came out at 5.37 nM.
For the variant A8U C12U, the Kd is 5.4 nM.
In the case of A8U C12G, the Kd came out at 6.15 nM.
Regarding A8G G11U, the Kd is 6.74 nM.
To A8G G11A belongs 6.3 nM; to C9G A31G, 8.03 nM; to C9G A31U, 7.5 nM.
In the case of C9A it was 5.07 nM.
In the case of C9G it was 5.17 nM; in that of G7U U10G, 5.68 nM.
With G7U U10A, the Kd was 7.85 nM.
For the variant G7U U10C, the Kd stood at 5.96 nM.
In the case of A8U A24G it was 6.05 nM; in that of A8C U22G, 7.46 nM.
For A8U U22G, the Kd was determined as 6.1 nM.
A8U U22C: the Kd turned out to be 5.14 nM.
Consider A8G C37U, for which the Kd was 10.1 nM.
In the case of C9G A15U, the Kd was found to be 7.39 nM.
Regarding C9G A15G, the Kd came out at 6.64 nM.
Consider G7U U23C, for which the Kd amounted to 4.06 nM.
Take G7U U23G: the equilibrium dissociation constant (Kd) came to 6.08 nM.
On to A8G C53U, for which the Kd came to 4.94 nM.
With A8U C66U, the equilibrium dissociation constant (Kd) was determined as 5.31 nM.
In the case of G7U C40U it was 80.4 nM; in that of A8U C40G, 8.55 nM; in that of A8U U41G, 6.19 nM.
In the case of A8U U41C it was 85.6 nM; in that of G7U A46G, 56 nM; in that of G7U G64U, 7.33 nM.
Turning to G7U G64A, the Kd is 8.36 nM.
As to G7U G65U, the Kd was 7.38 nM.
In the case of G7U G65A, the Kd came to 4.96 nM.
In the case of A8U A59G it was 47.2 nM.
For A8G A21U, the Kd was found to be 5.17 nM.
In the case of A8G A21G it was 6.28 nM; in that of A8G A46G, 17.8 nM; in that of A8G U41G, 6.37 nM.
As for G7U G30A, the Kd was 6.35 nM.
Turning to G7U G30U, the Kd is 7.92 nM.
Take G7U A59U: the Kd was 18.3 nM.
As to G7U A59G, the Kd was 67.6 nM.
Take G7U C38U: the Kd worked out at 8.98 nM.
Turning to A8U G62U, the Kd was determined as 10 nM.
Regarding A8U G62A, the Kd was found to be 19.2 nM.
Take A8U C35U: the Kd stood at 12.5 nM.
Turning to G7U A52G, the Kd is 4.13 nM.
Take G7U A52U: the Kd was 19.3 nM.
As to C9G A21G, the Kd came to 6.86 nM.
In the case of C9G A21U it was 6.36 nM.
Turning to G7U G32A, the Kd was found to be 4.74 nM.
To G7U C9U belongs 6.52 nM; to G7U C9G, 6.28 nM.
To A8U G44U belongs 25.7 nM; to A8G G48A, 11.7 nM.
For the variant G7U C33G, the Kd is 5.51 nM.
Take G7U C33U: the Kd came out at 6.35 nM.
Consider A8U G34A, for which the Kd worked out at 6.21 nM.
For the variant C9G C33U, the Kd is 5.9 nM.
As to G7U A24U, the Kd worked out at 6.81 nM.
On to G7U A24G, for which the Kd came out at 6.71 nM.
To G7U C53U belongs 4.6 nM; to A8U G64A, 8.34 nM; to A8U G64U, 9.52 nM.
To A8U G64C belongs 7.62 nM; to G7U G34U, 7.8 nM; to G7U G34A, 7.85 nM.
As to A8G U61C, the Kd worked out at 70.8 nM.
In the case of A8G U61A it was 29.3 nM; in that of A8G C17U, 4.94 nM.
In the case of A8G C17G it was 5.53 nM.
In the case of G7U C27U, the Kd stood at 5.11 nM.
In the case of G7U C27G, the Kd was determined as 5.97 nM.
For G7U G11A, the Kd stood at 6.15 nM.
To G7U G11U belongs 6.5 nM; to G7U G48A, 12 nM.
As for A8G A67G, the Kd worked out at 6.62 nM.
In the case of A8G A67U, the Kd amounted to 6.63 nM.
To A8G C57U belongs 6 nM; to G7U A67U, 9.65 nM; to G7U A67G, 7.45 nM.
Turning to G7U C17G, the Kd was found to be 6.28 nM.
In the case of G7U C17U it was 6.16 nM.
In the case of A8G G16A it was 5.75 nM; in that of A8G G16U, 6.76 nM.
With G7U G16U, the Kd was determined as 7.06 nM.
Turning to G7U G16A, the Kd came out at 6.97 nM.
To A8U C51U belongs 10.8 nM; to G7U G14U, 6.73 nM.
In the case of G7U G14A it was 6.59 nM.
To C9G C27U belongs 4.83 nM.
On to G7U C13G, for which the Kd is 5.83 nM.
In the case of G7U C13A, the Kd was 6.82 nM.
Regarding G7U C13U, the dissociation constant Kd turned out to be 5.75 nM.
As for A8U C36U, the Kd was 8.33 nM.
To C9G C35G belongs 7.59 nM; to C9G C35U, 14.3 nM.
On to A8G A52U, for which the Kd was found to be 15.5 nM.
To A8G A52G belongs 4.33 nM; to C9G A59U, 30.4 nM; to C9G A59G, 64.3 nM.
As for A8G A59G, the Kd stood at 89.2 nM.
To A8G A59U belongs 57.1 nM.
